ChEMBL document CHEMBL1122519, “Bispyridinamines: a new class of topical antimicrobial agents as inhibitors of dental plaque” (1984)

Assays:
Pseudomonas aeruginosa [1] = test: Compound is evaluated for the antimicrobial minimum inhibitory concentration against Pseudomonas aeruginosa MGH-1; format: functional
Streptococcus mutans [2] = test: Compound is evaluated for minimum plaque inhibitory concentration using a standard test organism, Streptococcus mutans OMZ-61; format: functional
Summary of the method: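 S. mutans OMZ-61 in pH 7.0 beef extract–trypticase medium with 0.5% sucrose. Sterile ceramic hydroxylapatite plates got two 1-min soaks in 0.1–0.001% compound, each followed by 1-min air-drying, then a 5-min water rinse. Plates were put in inoculated medium at 37 °C anaerobically for 24 h. The cycle was repeated for a second 24 h. Plaque was stained with 1% FD&C Red No. 3. Value is the lowest concentration completely preventing plaque.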

Escherichia coli [3] = test: Minimum inhibitory concentration against Escherichia coli (Vogel); format: functional
Summary of the method: (§1)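 Serial twofold tube dilution in tryptose phosphate broth. Each compound was prepared as a 1000 μg/mL aqueous stock and diluted in double-strength broth, then 2×10^5 cells were added. Tubes were incubated aerobically at 37 °C for 24 h. The MIC was taken as the lowest concentration with no visible growth.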

Staphylococcus aureus [4] = test: Compound is evaluated for the antimicrobial minimum inhibitory concentration against Staphylococcus aureus (Smith); format: functional; summary of the method: as §1
Proteus mirabilis [5] = test: Compound is evaluated for the antimicrobial minimum inhibitory concentration against Proteus mirabilis MGH-1; format: functional; summary of the method: as §1
Klebsiella pneumoniae = test: Minimum inhibitory concentration against Klebsiella pneumonia 39645; format: functional; summary of the method: as §1
Escherichia coli [6] = test: Antimicrobial minimum inhibitory concentration against Escherichia coli AB1932-1; format: functional; summary of the method: as §1
[7] = Compound is evaluated for stain index; format: functional
Summary of the method: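 Ratio of the minimum concentration staining a plaque-free ceramic hydroxylapatite plate to the minimum plaque-inhibiting concentration, both run under the same conditions. Plates got two 1-min soaks (0.1–0.001%), each followed by air-drying, then a water rinse. They were then held 24 h anaerobically at 37 °C in sucrose beef-extract medium, with or without S. mutans OMZ-61, repeated once. Staining was 1-min 1% FD&C Red No. 3, scored visually.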

Pseudomonas aeruginosa [8] = test: Minimum antimicrobial inhibitory concentration against Pseudomonas aeruginosa MGH-2; format: functional; summary of the method: as §1
Actinomyces viscosus = test: Compound is evaluated for minimal bactericidal concentration against plaque formation for Actinomyces viscosus; format: functional, organism-based
Summary of the method: (§2)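 Preformed in vitro plaques of S. mutans NCTC 10449 or A. viscosus M-100 were grown on ceramic hydroxylapatite under anaerobic conditions at 37 °C in sucrose-supplemented medium. Plaques were immersed for 30 min at 37 °C in compound at 0.3–20 mM, rinsed, and moved to broth containing bromocresol purple. Kill was judged by no acid production, no turbidity increase and no growth on plating at 48 h. Plaques were run in quadruplicate.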

Streptococcus mutans [9] = test: Minimum plaque inhibitory concentration using a standard test organism, Streptococcus mutans OMZ-61; format: functional, organism-based
Summary of the method: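 Ceramic hydroxylapatite plates were soaked twice for 1 min each in compound at […] (aqueous), air-dried and rinsed, then hung in sucrose beef-extract medium (pH 7.0) inoculated with late-log S. mutans OMZ-61. Incubation was anaerobic at 37 °C for 24 h, and treatment plus reinoculation were repeated for a second 24 h. Plaque was stained with 1% FD&C Red No. 3 and scored visually. The value is the lowest concentration giving no plaque while medium growth matched control.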

Escherichia coli [10] = test: Antimicrobial minimum inhibitory concentration against Escherichia coli 100/B22; format: functional; summary of the method: as §1
Proteus mirabilis [11] = test: Minimum antimicrobial inhibitory concentration against Proteus mirabilis MGH-1; format: functional; summary of the method: as §1
Staphylococcus aureus [12] = test: Minimum antimicrobial inhibitory concentration against Staphylococcus aureus; format: functional; summary of the method: as §1
Streptococcus mutans [13] = test: Compound is evaluated for minimal bactericidal concentration against plaque formation for Streptococcus mutans; format: functional, organism-based; summary of the method: as §2

SMILES	MIC (Pseudomonas aeruginosa [1]) [µg/mL]	Min plague Inhibitory (Streptococcus mutans [2]) [%]	MIC (Escherichia coli [3]) [µg/mL]	MIC (Staphylococcus aureus [4]) [µg/mL]	MIC (Proteus mirabilis [5]) [µg/mL]	MIC (Klebsiella pneumoniae) [µg/mL]	MIC (Escherichia coli [6]) [µg/mL]	Stain index [7]	MIC (Pseudomonas aeruginosa [8]) [µg/mL]	Concentration (Actinomyces viscosus) [mM]	Concentration (Streptococcus mutans [9]) [%]	MIC (Escherichia coli [10]) [µg/mL]	MIC (Proteus mirabilis [11]) [µg/mL]	MIC (Staphylococcus aureus [12]) [µg/mL]	Concentration (Streptococcus mutans [13]) [mM]
Br.Br.N=c1ccn(CCCCCCn2ccc(=N)cc2)cc1	> 500	>1	500	250	> 500	> 500	–	–	–	–	–	–	–	–	–
Br.Br.CCCCCCCCN=c1ccn(CCCCCCCCCCCCn2ccc(=NCCCCCCCC)cc2)cc1	–	–	2	–	–	1	2	10	2	1.35	0.005	2	2	0.5	2.7
CCCCCCCCN=c1ccn(CCCCCCCCn2ccc(=NCCCCCCCC)cc2)cc1.Cl.Cl	–	–	1	–	–	1	1	10	7.8	0.88	0.005	0.5	3.9	0.2	8.8
Br.Br.N=c1ccn(CCCCn2ccc(=N)cc2)cc1	> 500	>1	500	125	> 500	> 500	–	–	–	–	–	–	–	–	–
Br.Br.CCCCCCCCCN=c1ccn(CCCCCCCCCCCCn2ccc(=NCCCCCCCCC)cc2)cc1	–	–	3.9	–	–	3.9	7.8	1	3.9	2.6	0.01	3.9	3.9	2	1.3
Br.Br.CCCCCCCCCN=c1ccn(CCCCCCCCCn2ccc(=NCCCCCCCCC)cc2)cc1	–	–	2	–	–	3.9	3.9	1	3.9	1.37	0.004	2	3.9	2	1.37
Br.Br.CCCCCCCCN=c1ccn(CCCCCCCCCCCCCCn2ccc(=NCCCCCCCC)cc2)cc1	–	–	7.8	–	–	7.8	3.9	2	3.9	2.6	0.005	3.9	3.9	1	1.3
Br.Br.CCCCCCCCCN=c1ccn(CCCCCCCCCCn2ccc(=NCCCCCCCCC)cc2)cc1	–	–	2	–	–	3.9	3.9	1	3.9	2.7	0.004	3.9	3.9	2	1.35
CCCCCCCN=c1ccn(CCCCCCCCCCn2ccc(=NCCCCCCC)cc2)cc1.Cl.Cl	–	–	0.5	–	–	1	1	10	7.8	1.46	0.004	0.5	7.8	0.2	0.73
CCCCCCN=c1ccn(CCCCCCCCCCCCCCn2ccc(=NCCCCCC)cc2)cc1.Cl.Cl	–	–	1	–	–	1	0.5	1	3.9	2.8	0.004	0.5	3.9	0.5	1.4
Br.Br.CCCCCCCCCN=c1ccn(CCCCCCCn2ccc(=NCCCCCCCCC)cc2)cc1	–	–	1	–	–	2	2	1	15.6	7.16	0.004	2	3.9	0.5	2.86
